Assay results published in article PMC3574199 (Bioorganic & medicinal chemistry, 2012).

Columns and labels:
Type in all cases: biochemical
rat nNOS = rat nNOS (Rattus norvegicus, UniProt P29476); assay: Nitric oxide hemoglobin capture assay, nNOS
How it was run: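 Recombinant rat nNOS was expressed in E. coli. Assays ran at room temperature in 100 mM Hepes pH 7.4 with 10 µM L-arginine, 1.6 mM CaCl2, 11.6 µg/mL calmodulin, 100 µM DTT, 100 µM NADPH, 6.5 µM H4B and 3.0 µM oxyhemoglobin. Enzyme addition started the reaction, and initial rates came from NO-hemoglobin formation at 401 nm over 60 sec. Ki = IC50/(1+[S]/Km), Km 1.3 µM.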

murine macrophage iNOS = murine macrophage iNOS (Mus musculus, UniProt P29477); assay: Nitric oxide hemoglobin capture assay, iNOS; settings: for selectivity n/i: ratio of Ki (iNOS) to Ki (nNOS)
Chain of murine macrophage iNOS (P29477 whole entry): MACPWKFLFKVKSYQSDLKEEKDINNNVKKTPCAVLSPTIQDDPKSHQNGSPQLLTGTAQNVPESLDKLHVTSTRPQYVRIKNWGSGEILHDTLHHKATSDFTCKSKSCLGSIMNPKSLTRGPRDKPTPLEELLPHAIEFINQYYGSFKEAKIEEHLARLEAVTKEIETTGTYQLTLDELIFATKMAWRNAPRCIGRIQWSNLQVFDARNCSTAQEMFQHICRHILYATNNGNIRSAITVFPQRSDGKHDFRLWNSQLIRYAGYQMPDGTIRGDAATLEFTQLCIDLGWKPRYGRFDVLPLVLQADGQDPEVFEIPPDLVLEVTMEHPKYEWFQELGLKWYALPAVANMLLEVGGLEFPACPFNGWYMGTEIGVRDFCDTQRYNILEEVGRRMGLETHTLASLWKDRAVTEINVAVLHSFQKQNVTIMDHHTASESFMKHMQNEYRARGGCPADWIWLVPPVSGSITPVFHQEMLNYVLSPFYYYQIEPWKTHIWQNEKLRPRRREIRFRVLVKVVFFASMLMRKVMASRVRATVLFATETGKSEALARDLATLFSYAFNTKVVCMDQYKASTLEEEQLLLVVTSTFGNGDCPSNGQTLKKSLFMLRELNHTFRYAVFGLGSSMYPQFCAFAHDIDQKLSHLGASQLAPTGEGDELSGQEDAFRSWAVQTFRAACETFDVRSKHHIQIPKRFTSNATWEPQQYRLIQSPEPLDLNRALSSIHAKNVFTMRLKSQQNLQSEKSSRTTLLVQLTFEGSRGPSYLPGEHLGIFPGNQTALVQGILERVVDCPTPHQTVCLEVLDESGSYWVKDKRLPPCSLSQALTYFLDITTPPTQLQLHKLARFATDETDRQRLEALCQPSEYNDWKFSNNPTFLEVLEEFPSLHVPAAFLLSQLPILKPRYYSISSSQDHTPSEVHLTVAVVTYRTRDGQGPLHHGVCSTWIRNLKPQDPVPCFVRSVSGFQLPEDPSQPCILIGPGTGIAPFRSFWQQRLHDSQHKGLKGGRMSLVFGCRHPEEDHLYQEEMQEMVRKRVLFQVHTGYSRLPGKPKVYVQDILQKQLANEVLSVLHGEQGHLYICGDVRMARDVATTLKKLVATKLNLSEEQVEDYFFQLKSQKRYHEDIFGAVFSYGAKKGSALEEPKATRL

bovine eNOS = bovine eNOS (Bos taurus, UniProt P29473); assay: Nitric oxide hemoglobin capture assay, eNOS; settings: for selectivity n/e: ratio of Ki (eNOS) to Ki (nNOS)

Chain of rat nNOS (P29476 whole entry): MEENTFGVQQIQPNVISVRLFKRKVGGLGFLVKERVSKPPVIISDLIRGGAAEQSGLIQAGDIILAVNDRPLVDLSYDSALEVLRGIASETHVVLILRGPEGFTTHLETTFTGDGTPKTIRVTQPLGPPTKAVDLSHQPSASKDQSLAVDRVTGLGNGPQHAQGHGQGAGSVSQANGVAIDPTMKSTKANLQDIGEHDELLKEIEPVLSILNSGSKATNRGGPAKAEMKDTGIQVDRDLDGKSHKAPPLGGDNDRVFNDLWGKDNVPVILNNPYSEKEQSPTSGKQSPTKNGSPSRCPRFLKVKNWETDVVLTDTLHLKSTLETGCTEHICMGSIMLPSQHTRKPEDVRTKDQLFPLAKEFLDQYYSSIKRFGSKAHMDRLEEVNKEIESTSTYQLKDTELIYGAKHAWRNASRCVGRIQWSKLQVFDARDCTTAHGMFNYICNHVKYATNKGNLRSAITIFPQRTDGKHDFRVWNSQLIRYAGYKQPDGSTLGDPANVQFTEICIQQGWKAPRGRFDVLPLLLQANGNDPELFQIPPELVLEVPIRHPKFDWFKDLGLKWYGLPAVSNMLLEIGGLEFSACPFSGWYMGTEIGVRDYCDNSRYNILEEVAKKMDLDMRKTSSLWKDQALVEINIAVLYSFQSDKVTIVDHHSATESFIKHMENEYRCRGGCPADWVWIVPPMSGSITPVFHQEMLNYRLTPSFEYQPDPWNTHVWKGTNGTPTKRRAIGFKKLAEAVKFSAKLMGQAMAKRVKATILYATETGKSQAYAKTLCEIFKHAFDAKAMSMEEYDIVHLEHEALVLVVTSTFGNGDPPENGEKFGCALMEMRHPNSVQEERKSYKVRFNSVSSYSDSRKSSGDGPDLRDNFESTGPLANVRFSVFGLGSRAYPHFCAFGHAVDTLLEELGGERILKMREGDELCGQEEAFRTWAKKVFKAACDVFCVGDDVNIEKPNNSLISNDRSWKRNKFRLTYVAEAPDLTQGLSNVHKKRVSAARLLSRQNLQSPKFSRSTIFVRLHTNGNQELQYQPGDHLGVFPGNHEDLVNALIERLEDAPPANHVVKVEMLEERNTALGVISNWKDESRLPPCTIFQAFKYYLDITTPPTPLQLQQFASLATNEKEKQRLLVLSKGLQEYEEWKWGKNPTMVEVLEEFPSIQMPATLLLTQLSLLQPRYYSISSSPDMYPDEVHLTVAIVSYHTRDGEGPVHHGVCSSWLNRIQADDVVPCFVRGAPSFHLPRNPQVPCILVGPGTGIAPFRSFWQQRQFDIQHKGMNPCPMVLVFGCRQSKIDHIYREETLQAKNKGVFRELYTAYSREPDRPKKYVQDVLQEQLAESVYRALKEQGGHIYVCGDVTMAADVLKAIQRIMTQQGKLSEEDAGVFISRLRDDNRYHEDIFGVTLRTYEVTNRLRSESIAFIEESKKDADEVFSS

Ki (rat nNOS) | Ki (murine macrophage iNOS) | Structure (SMILES) | Ki (bovine eNOS) | selectivity n/e (bovine eNOS) | selectivity n/i (murine macrophage iNOS)
0.14 µM | 10 µM | Cc1cccc(C2CC2NCCO[C@H]2CNC[C@H]2Cc2cc(C)cc(N)n2)c1 (mixture of isomers) [(±) 2c, 4-Methyl-6-(((3R,4R)-4-(2-((1S,2R/1R,2S)-2-m-tolylcyclopropylamino)ethoxy)pyrrolidin-3-yl)methyl)pyridin-2-amine] | – | – | –
0.071 µM | 0.86 µM | Cc1cc(N)nc(C[C@@H]2CNC[C@@H]2OCCNC2CC2c2cccc(Cl)c2)c1 (mixture of isomers) [(±) 2d, 6-(((3R,4R)-4-(2-((1S,2R/1R,2S)-2-(3-Clorophenyl)cyclopropylamino)ethoxy)pyrrolidin-3-yl)methyl)-4-methylpyridin-2-amine] | 26 µM | 370 | 12
0.175 µM | 12 µM | Cc1cc(N)nc(C[C@@H]2CNC[C@@H]2OCCN[C@H]2C[C@@H]2c2cccc(F)c2)c1 [Compound 2b, 6-(((3R,4R)-4-(2-((1S,2R)-2-(3-Fluorophenyl)cyclopropylamino)ethoxy)pyrrolidin-3-yl)methyl)-4-methylpyridin-2-amine] | – | – | –

Structure (SMILES) | Ki (rat nNOS) | Ki (murine macrophage iNOS) | Ki (bovine eNOS) | selectivity n/e (bovine eNOS) | selectivity n/i (murine macrophage iNOS)
Cc1cc(N)nc(C[C@@H]2CNC[C@@H]2OCCNC(C)Cc2cccc(F)c2)c1.Cl (mixture of isomers) [(±) 2e, 6-(((3R,4R)-4-(2-(((R/S)-1-(3-fluorophenyl)propan-2-yl)amino)ethoxy)pyrrolidin-3-yl)methyl)-4-methylpyridin-2-amine] | 0.046 µM | 10.2 µM | 68 µM | 1500 | 220
